# Reference: ChEMBL document CHEMBL1140808, “Antiproliferative effects of dibenzocyclooctadiene lignans isolated from Schisandra chinensis in human cancer cells” (Bioorg Med Chem Lett, 2008)
# The source made the active and inactive calls. The calls are words filed in the database; no cut-off is given here.
# What was measured:
# T47D = experiment: Antiproliferative activity against human T47D cells after 72 hrs by SRB assay; type: functional, cell-based
# A549 [1] = experiment: Antiproliferative activity against human A549 cells after 72 hrs by SRB assay; type: functional, cell-based
# K562 = experiment: Antiproliferative activity against human K562 cells after 72 hrs by MTT assay; type: functional, cell-based
# HCT-15 = experiment: Antiproliferative activity against human HCT15 cells after 72 hrs by SRB assay; type: functional, cell-based
# SNU-638 = experiment: Antiproliferative activity against human SNU638 cells after 72 hrs by SRB assay; type: functional, cell-based
# MDA-MB-231 = experiment: Antiproliferative activity against human MDA-MB-231 cells after 72 hrs by SRB assay; type: functional, cell-based; settings: MDA-MB-231, 72 h
# SK-HEP1 = experiment: Antiproliferative activity against human SK-HEP1 cells after 72 hrs by SRB assay; type: functional, cell-based; settings: SK-HEP1, 72 h
# A549 [2] = experiment: Cell cycle arrest in human A549 cells assessed as accumulation at S phase at 60 uM after 24 hrs; type: functional
# In short: (§1)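 A549 human lung cancer cells exposed 24 h to the lignan over 3.75–60 µM. Cell cycle distribution measured by flow cytometry. The percentage of cells in each phase (G0/G1, S, G2/M, sub-G1) was derived by cell cycle modelling of the DNA histograms.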
# A549 [3] = experiment: Effect on cdk2 expression in human A549 cells after 24 hrs; type: functional, cell-based
# In short: (§2)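 Protein levels measured by Western blot in A549 human lung cancer cells after 24 h exposure to a range of lignan concentrations.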
# A549 [4] = experiment: Effect on cyclin A expression in human A549 cells at 60 uM after 24 hrs; type: functional, cell-based; in short: as §2
# A549 [5] = experiment: Effect on cyclin D1 expression in human A549 cells after 24 hrs; type: functional, cell-based; in short: as §2
# A549 [6] = experiment: Cell cycle arrest in human A549 cells assessed as accumulation at S phase at 10 uM after 24 hrs; type: functional; in short: as §1
# A549 [7] = experiment: Cell cycle arrest in human A549 cells assessed as accumulation at G0/G1 phase at 40 uM after 24 hrs; type: functional; in short: as §1
# A549 [8] = experiment: Inhibition of human retinoblastoma protein phosphorylation in A549 cells after 24 hrs; type: cell-based; in short: as §2
# A549 [9] = experiment: Cell cycle arrest in human A549 cells assessed as accumulation at G0/G1 phase at 60 uM after 24 hrs; type: functional; in short: as §1
# A549 [10] = experiment: Cell cycle arrest in human A549 cells assessed as accumulation at S phase at 5 uM after 24 hrs; type: functional; in short: as §1
# A549 [11] = experiment: Cell cycle arrest in human A549 cells assessed as accumulation at G0/G1 phase at 10 uM after 24 hrs; type: functional; in short: as §1
# A549 [12] = experiment: Effect on cdk4 expression in human A549 cells after 24 hrs; type: functional, cell-based; in short: as §2
# A549 [13] = experiment: Cell cycle arrest in human A549 cells assessed as accumulation at subG1 phase at 20 uM after 24 hrs; type: functional; in short: as §1
# A549 [14] = experiment: Cell cycle arrest in human A549 cells assessed as accumulation at G2/M phase at 60 uM after 24 hrs; type: functional; in short: as §1
# A549 [15] = experiment: Cell cycle arrest in human A549 cells assessed as accumulation at G2/M phase at 40 uM after 24 hrs; type: functional; in short: as §1
# A549 [16] = experiment: Cell cycle arrest in human A549 cells assessed as accumulation at subG1 phase at 60 uM after 24 hrs; type: functional; in short: as §1
# A549 [17] = experiment: Cell cycle arrest in human A549 cells assessed as accumulation at subG1 phase at 5 uM after 24 hrs; type: functional; in short: as §1
# A549 [18] = experiment: Cell cycle arrest in human A549 cells assessed as accumulation at G0/G1 phase at 20 uM after 24 hrs; type: functional; in short: as §1
# A549 [19] = experiment: Cell cycle arrest in human A549 cells assessed as accumulation at subG1 phase at 10 uM after 24 hrs; type: functional; in short: as §1
# A549 [20] = experiment: Cell cycle arrest in human A549 cells assessed as accumulation at subG1 phase at 40 uM after 24 hrs; type: functional; in short: as §1
# A549 [21] = experiment: Cell cycle arrest in human A549 cells assessed as accumulation at G2/M phase at 5 uM after 24 hrs; type: functional; in short: as §1
# A549 [22] = experiment: Cell cycle arrest in human A549 cells assessed as accumulation at G2/M phase at 10 uM after 24 hrs; type: functional; in short: as §1
# A549 [23] = experiment: Cell cycle arrest in human A549 cells assessed as accumulation at S phase at 20 uM after 24 hrs; type: functional; in short: as §1
# A549 [24] = experiment: Cell cycle arrest in human A549 cells assessed as accumulation at G2/M phase at 20 uM after 24 hrs; type: functional; in short: as §1
# A549 [25] = experiment: Effect on p27 expression in human A549 cells after 24 hrs; type: functional, cell-based; in short: as §2
# A549 [26] = experiment: Cell cycle arrest in human A549 cells assessed as accumulation at S phase at 40 uM after 24 hrs; type: functional; in short: as §1
# A549 [27] = experiment: Cell cycle arrest in human A549 cells assessed as accumulation at G0/G1 phase at 5 uM after 24 hrs; type: functional; in short: as §1
smiles,measurement,setting,value
COc1cc2c(c(OC)c1OC)-c1c(cc3c(c1OC)OCO3)C[C@H](C)[C@H](C)C2 (stereo in doubt; form 1) [WUWEIZISU B],IC50,T47D; t47d,19.2 µM
same,IC50,A549 [1]; a549,21.1 µM
same,IC50,K562; k562,22 µM
same,IC50,HCT-15; hct-15,14.1 µM
same,IC50,SNU-638; snu-638,23.1 µM
COc1cc2c(c(OC)c1OC)-c1c(cc3c(c1OC)OCO3)C[C@H](C)[C@H](C)C2 (stereo in doubt; form 2) [WUWEIZISU B],IC50,T47D; t47d,> 100 µM
same,IC50,MDA-MB-231,> 100 µM
same,IC50,A549 [1]; a549,87.8 µM
same,IC50,K562; k562,62.6 µM
same,IC50,SK-HEP1,> 100 µM
same,IC50,HCT-15; hct-15,88.1 µM
same,IC50,SNU-638; snu-638,> 100 µM
COc1cccc2c1C(=O)c1c(O)c3c(c(O)c1C2=O)C[C@@](O)(C(=O)CO)C[C@@H]3O[C@H]1C[C@H](N)[C@H](O)[C@H](C)O1 [DOXORUBICIN],IC50,"T47D; Homo sapiens, T47D, 72 h",0.1 µM
same,IC50,MDA-MB-231,0.2 µM
same,IC50,"A549 [1]; Homo sapiens, A549, 72 h",0.1 µM
same,IC50,SK-HEP1,0.1 µM
same,IC50,"HCT-15; Homo sapiens, HCT-15, 72 h",0.6 µM
same,IC50,"SNU-638; Homo sapiens, SNU-638, 72 h",0.07 µM
COc1cc2c(c(OC)c1OC)-c1c(cc3c(c1OC)OCO3)C[C@H](C)[C@](C)(O)C2 [GOMISIN A],IC50,"T47D; Homo sapiens, T47D, 72 h",> 100 µM
same,IC50,MDA-MB-231,> 100 µM
same,IC50,"A549 [1]; Homo sapiens, A549, 72 h",84.1 µM
same,IC50,"K562; Homo sapiens, K562, 72 h",> 100 µM
same,IC50,SK-HEP1,> 100 µM
same,IC50,"HCT-15; Homo sapiens, HCT-15, 72 h",> 100 µM
same,IC50,"SNU-638; Homo sapiens, SNU-638, 72 h",90.5 µM
C/C=C(\C)C(=O)O[C@H]1c2cc(OC)c(OC)c(OC)c2-c2c(cc3c(c2OC)OCO3)C[C@H](C)[C@]1(C)O [GOMISIN B],IC50,"T47D; Homo sapiens, T47D, 72 h",> 100 µM
same,IC50,MDA-MB-231,> 100 µM
same,IC50,"A549 [1]; Homo sapiens, A549, 72 h",> 100 µM
same,IC50,"K562; Homo sapiens, K562, 72 h",> 100 µM
same,IC50,SK-HEP1,> 100 µM
same,IC50,"HCT-15; Homo sapiens, HCT-15, 72 h",> 100 µM
same,IC50,"SNU-638; Homo sapiens, SNU-638, 72 h",> 100 µM
COc1cc2c(c(OC)c1OC)-c1c(cc3c(c1OC)OCO3)C[C@H](C)[C@](C)(O)[C@H]2OC(=O)c1ccccc1 [GOMISIN C],IC50,"T47D; Homo sapiens, T47D, 72 h",51.2 µM
same,IC50,MDA-MB-231,56.4 µM
same,IC50,"A549 [1]; Homo sapiens, A549, 72 h",> 100 µM
same,IC50,"K562; Homo sapiens, K562, 72 h",> 100 µM
same,IC50,SK-HEP1,70.4 µM
same,IC50,"HCT-15; Homo sapiens, HCT-15, 72 h",> 100 µM
same,IC50,"SNU-638; Homo sapiens, SNU-638, 72 h",44.7 µM
COc1cc2c(c(OC)c1OC)-c1c(cc(OC)c(OC)c1OC)C[C@H](C)[C@H](C)C2 [SCHISANDRIN A],IC50,"T47D; Homo sapiens, T47D, 72 h",40 µM
same,IC50,MDA-MB-231,> 100 µM
same,IC50,"A549 [1]; Homo sapiens, A549, 72 h",> 100 µM
same,IC50,"K562; Homo sapiens, K562, 72 h",> 100 µM
same,IC50,SK-HEP1,42 µM
same,IC50,"HCT-15; Homo sapiens, HCT-15, 72 h",> 100 µM
same,IC50,"SNU-638; Homo sapiens, SNU-638, 72 h",53.1 µM
COc1c2c(cc3c1-c1c(cc4c(c1OC)OCO4)C[C@H](C)[C@H](C)C3)OCO2 [SCHISANDRIN C],IC50,"T47D; Homo sapiens, T47D, 72 h",> 100 µM
same,IC50,MDA-MB-231,> 100 µM
same,IC50,"A549 [1]; Homo sapiens, A549, 72 h",> 100 µM
same,IC50,"K562; Homo sapiens, K562, 72 h",> 100 µM
same,IC50,SK-HEP1,> 100 µM
same,IC50,"HCT-15; Homo sapiens, HCT-15, 72 h",> 100 µM
same,IC50,"SNU-638; Homo sapiens, SNU-638, 72 h",> 100 µM
C/C=C(\C)C(=O)O[C@H]1c2cc(OC)c(OC)c(OC)c2-c2c(cc3c(c2O)OCO3)C[C@H](C)[C@]1(C)O [SCHISANTHERIN C],Activity,A549 [2],8.2%
same,IC50,"T47D; Homo sapiens, T47D, 72 h",26.1 µM
same,Activity,A549 [3],inactive
same,Activity,A549 [4],inactive
same,Activity,A549 [5],inactive
same,Activity,A549 [6],31.6%
same,IC50,MDA-MB-231,33.5 µM
same,Activity,A549 [7],65.3%
same,IC50,"A549 [1]; Homo sapiens, A549, 72 h",5.6 µM
same,Activity,A549 [8],Active
same,Activity,A549 [9],75%
same,Activity,A549 [10],31.8%
same,Activity,A549 [11],50.4%
same,Activity,A549 [12],inactive
same,Activity,A549 [13],0.6%
same,Activity,A549 [14],10.8%
same,IC50,"K562; Homo sapiens, K562, 72 h",11.3 µM
same,IC50,SK-HEP1,19.9 µM
same,Activity,A549 [15],15.9%
same,Activity,A549 [16],2.5%
same,Activity,A549 [17],0.6%
same,Activity,A549 [18],57.9%
same,Activity,A549 [19],1.5%
same,Activity,A549 [20],1.1%
same,Activity,A549 [21],18.1%
same,Activity,A549 [22],18%
same,Activity,A549 [23],26%
same,IC50,"HCT-15; Homo sapiens, HCT-15, 72 h",5.6 µM
same,Activity,A549 [24],16.2%
same,IC50,"SNU-638; Homo sapiens, SNU-638, 72 h",15.3 µM
same,Activity,A549 [25],Active
same,Activity,A549 [26],18.8%
same,Activity,A549 [27],50.1%
COc1cc2c(c(OC)c1OC)-c1c(cc(OC)c(OC)c1OC)C[C@](C)(O)[C@@H](C)C2 [SCHIZANDRIN],IC50,"T47D; Homo sapiens, T47D, 72 h",19.8 µM
same,IC50,MDA-MB-231,61.5 µM
same,IC50,"A549 [1]; Homo sapiens, A549, 72 h",20.7 µM
same,IC50,"K562; Homo sapiens, K562, 72 h",25 µM
same,IC50,SK-HEP1,71.3 µM
same,IC50,"HCT-15; Homo sapiens, HCT-15, 72 h",50.2 µM
same,IC50,"SNU-638; Homo sapiens, SNU-638, 72 h",21.1 µM
